The source of these data is ChEMBL document CHEMBL1126317, “2-(aminoalkyl)-5-nitropyrazolo[3,4,5-kl]acridines, a new class of anticancer agents” (1992).

One test relates to L1210. Put plainly: In vitro antitumor activity against L1210 leukemia cell line. It counts as functional. The following applies: Mus musculus, read-out: ID50 (the source's name).
Test [1] relates to Mus musculus. In words: In vivo antitumor activity of the compound(ip, 6 mg/kg for 5 days) against CD2F1 mice implanted intraperitoneally with P388 leukemia cells. The test is classed as functional. As to conditions: route intraperitoneal.
Test [2] concerns Mus musculus. In words: In vivo antitumor activity of the compound(ip, 6 mg/kg for 5 days) against CD2F1 mice implanted intraperitoneally with P388 leukemia cells; Day 30 survivors=1/6. It counts as functional. The following applies: route intraperitoneal.
The subject of test [3] is Mus musculus. Put plainly: In vivo antitumor activity of the compound(ip, 25 mg/kg for 5 days) against CD2F1 mice implanted intraperitoneally with P388 leukemia cells; Day 30 survivors=1/6. It counts as functional. The following applies: route intraperitoneal.
The test system of test [4] is Mus musculus. In words: In vivo antitumor activity of the compound(ip, 25 mg/kg for 5 days) against CD2F1 mice implanted intraperitoneally with P388 leukemia cells. It counts as functional. The following applies: route intraperitoneal.
Test [5] has as its system Mus musculus. In words: In vivo antitumor activity of the compound(ip, 3.12 mg/kg for 5 days) against CD2F1 mice implanted intraperitoneally with P388 leukemia cells. The test is classed as functional. As to conditions: route intraperitoneal.
Test [6] relates to Mus musculus. In words: In vivo antitumor activity of the compound(ip, 3.12 mg/kg for 5 days) against CD2F1 mice implanted intraperitoneally with P388 leukemia cells; Day 30 survivors=1/6. It counts as functional. As to conditions: route intraperitoneal.
The subject of test [7] is Mus musculus. Put plainly: In vivo antitumor activity of the compound(ip, 12.5 mg/kg for 5 days) against CD2F1 mice implanted intraperitoneally with P388 leukemia cells; Day 30 survivors=2/6. It counts as functional. The following applies: route intraperitoneal.
The test system of test [8] is Mus musculus. Put plainly: In vivo antitumor activity of the compound(ip, 12.5 mg/kg for 5 days) against CD2F1 mice implanted intraperitoneally with P388 leukemia cells. As to conditions: route intraperitoneal. The test is classed as functional.
In test [9] the test system is Mus musculus. Put plainly: In vivo antitumor activity of the compound(ip, 12.5 mg/kg for 5 days) against CD2F1 mice implanted intraperitoneally with P388 leukemia cells; Day 30 survivors=3/6. It counts as functional. The following applies: route intraperitoneal.
A short description of test [10]: Ratio of the ID50's showing antitumor activity against HCT-8 and L1210 leukemia cell lines. The test is classed as functional. In a few lines: (§1)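 Ratio taken as ID50 in HCT-8 cells divided by ID50 in L1210 cells, both ID50s expressed as molar concentrations.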
The test system of test [11] is Mus musculus. Put plainly: In vivo antitumor activity of the compound(ip, 6.25 mg/kg for 5 days) against CD2F1 mice implanted intraperitoneally with P388 leukemia cells; Day 30 survivors=5/6. The test is classed as functional. The following applies: route intraperitoneal.
The test system of test [12] is Mus musculus. Put plainly: In vivo antitumor activity of the compound(ip, 6.25 mg/kg for 5 days) against CD2F1 mice implanted intraperitoneally with P388 leukemia cells. The test is classed as functional. The following applies: route intraperitoneal.
In the next test the test system is HCT-8. Put plainly: In vitro antitumor activity against HCT-8 colon cancer cell line. It counts as functional. As to conditions: Homo sapiens, read-out: ID50 (the source's name).
Test [13] deals with Mus musculus. Put plainly: In vivo antitumor activity of the compound(ip, 6.25 mg/kg for 5 days) against CD2F1 mice implanted intraperitoneally with P388 leukemia cells; Day 30 survivors=6/6. The test is classed as functional. The following applies: route intraperitoneal.
Test [14] is described as follows: Ratio of the ID50's showing antitumor activity against HCT-8 and L1210 leukemia cell lines. It counts as functional. In a few lines: as §1
Test [15] relates to Mus musculus. In words: In vivo antitumor activity of the compound(ip, 3 mg/kg for 5 days) against CD2F1 mice implanted intraperitoneally with P388 leukemia cells. It counts as functional. The following applies: route intraperitoneal.
The test system of test [16] is Mus musculus. In words: In vivo antitumor activity of the compound(ip, 25 mg/kg for 5 days) against CD2F1 mice implanted intraperitoneally with P388 leukemia cells; Day 30 survivors=1/6. The following applies: route intraperitoneal.
In test [17] the test system is Mus musculus. In words: In vivo antitumor activity of the compound(ip, 25 mg/kg for 5 days) against CD2F1 mice implanted intraperitoneally with P388 leukemia cells. The following applies: route intraperitoneal.
In test [18] the test system is Mus musculus. In words: In vivo antitumor activity of the compound(ip, 3.12 mg/kg for 5 days) against CD2F1 mice implanted intraperitoneally with P388 leukemia cells; Day 30 survivors=4/6. The test is classed as functional. The following applies: route intraperitoneal.

As to `CCN(CC)CCN1Nc2c3c(Cl)c(O)ccc3nc3c([N+](=O)[O-])ccc1c23.CS(=O)(=O)O`, in the test on L1210, the IC50 turned out to be 0.39 nM. Besides, in the test with Mus musculus [1], the T/C (usually the ratio of treated to control) was found to be 196%. In the test on Mus musculus [2], this compound returned an Activity of 1.

Compound `CCN(CC)CCN1Nc2c3cc(N(C)C)ccc3nc3c([N+](=O)[O-])ccc1c23.CS(=O)(=O)O` showed an Activity with Mus musculus [3] of 1. Moreover, in the test with L1210, the IC50 was 900 nM. In addition, in the test with Mus musculus [4], the T/C came to 178%.

With `CC(=O)Oc1ccc2c(c1)-c1nn(CCN3CCCC3)c3ccc([N+](=O)[O-])c(c13)N2.CS(=O)(=O)O`, the IC50 in the test on L1210 came out at 2.2 nM. The same compound yielded a T/C in the test on Mus musculus [5] of 236%. This compound also gave an Activity in the test on Mus musculus [6] of 1.

With `CCN(CC)CCN1Nc2c3cc(O[Si](C)(C)C(C)(C)C)ccc3nc3c([N+](=O)[O-])ccc1c23.CS(=O)(=O)O`, in the test with L1210, the IC50 stood at 1.7 nM. The same compound yielded an Activity with Mus musculus [7] of 2. Besides, the T/C in the test on Mus musculus [8] stood at 228%.

On to `CCN(CC)CCN1Nc2c3c(Cl)c(OC)ccc3nc3c([N+](=O)[O-])ccc1c23.CS(=O)(=O)O`, for which the IC50 with L1210 stood at 61 nM. Further, the Activity with Mus musculus [9] amounted to 3. In addition, in the test with Mus musculus [8], the T/C is on record as 230%.

Regarding `CCN(CC)CCN1Nc2c3cc(OC(=O)C(C)(C)C)ccc3nc3c([N+](=O)[O-])ccc1c23.CS(=O)(=O)O`, the IC50 was determined as 1 nM in the test on L1210 and 9.7 nM in the test with HCT-8. For the same compound, the Ratio in test [10] came to 0.97. Besides, the Activity in the test on Mus musculus [11] is listed as 5. Moreover, the T/C in the test with Mus musculus [12] was found to be 283%.

Turning to `CS(=O)(=O)O.O=[N+]([O-])c1ccc2c3c(c4cc(O)ccc4nc13)NN2CCNCCO`, in the test on L1210, the IC50 worked out at 4.8 nM. Besides, in the test on Mus musculus [13], the Activity was 6. Besides, in the test with Mus musculus [12], the T/C amounted to 275%.

As for `CCN(CC)CCN1Nc2c3cc(OC)ccc3nc3c([N+](=O)[O-])ccc1c23.CS(=O)(=O)O`, the IC50 was 470 nM in the test with L1210 and 120 nM with HCT-8. Also, in test [14], the Ratio amounted to 0.26. This compound also showed a T/C with Mus musculus [4] of 242%.

`CCN(CC)CCN1Nc2c3cc(O)ccc3nc3c([N+](=O)[O-])ccc1c23.CS(=O)(=O)O`: the IC50 in the test with L1210 was determined as 2 nM; in the test on HCT-8, 13 nM. In addition, the Ratio in test [10] came to 6.5. The T/C in the test on Mus musculus [15] is reported as 180%.

Regarding `C=CCOc1ccc2nc3c([N+](=O)[O-])ccc4c3c(c2c1)NN4CCN(CC)CC.CS(=O)(=O)O`, in the test with L1210, the IC50 amounted to 580 nM. For the same compound, in the test with Mus musculus [16], the Activity is given as 1. This compound also yielded a T/C in the test on Mus musculus [17] of 258%.

On to `CCN(CC)CCN1Nc2c3cc(OC(C)=O)ccc3nc3c([N+](=O)[O-])ccc1c23.CS(=O)(=O)O`, for which the IC50 in the test on L1210 amounted to 3.8 nM; with HCT-8, 5.3 nM. Moreover, the Ratio in test [10] turned out to be 1.4. In addition, the T/C in the test with Mus musculus [5] is 283%. The compound further returned an Activity in the test with Mus musculus [18] of 4.
